Experimental data of several laboratories.
Protocols differ between the studies behind these lines. pIC50: −log10 of the molar value.
Cell line: HepG2
Effect on: cell growth or viability

SMILES | technique | concentration | time | endpoint | result
O=C(Nc1ccc(Oc2nnc(-c3ccc(Cl)cc3)c3ccccc23)cc1)c1ccccc1 | MTT | 10 µM | 24 h | viability | 4.07%
CN(C)c1cc(NC(=O)CCc2ccccc2)c(O)c2c1C[C@H]1C[C@H]3[C@H](N(C)C)C(O)=C(C(N)=O)C(=O)[C@@]3(O)C(O)=C1C2=O | ATP luminescence |  | 72 h | IC50 | 165 µg/mL
CC(=O)c1nn(-c2ccccc2Cl)/c(=N/N=C(\C)c2ccc(NC(=O)c3ccccc3)cc2)s1 | MTT | 1.25 µM |  | viability | 5.77%
O=C(Nc1ccccc1)Nc1ccc(Oc2nnc(-c3ccc(Cl)cc3)c3ccccc23)cc1 | MTT | 5 µM |  | cell death | 94.9%
COc1ccc(-c2cc(-c3ccc(Br)cc3)c3c(=O)n(C)c(=O)n(C)c3n2)cc1 | MTT |  | 48 h | pIC50 | 5.07
CC(=O)Nc1ccc(/C(C)=N/N=c2\sc(C(C)=O)nn2-c2ccc(C)cc2)cc1 | MTT | 10 µM |  | viability | 48.8%
CC(=NNC(=O)c1cccnc1)c1ccc(Nc2nnc(-c3ccc(Cl)cc3)c3ccccc23)cc1 | MTT | 1.25 µM |  | cell death | 88.1%
COc1ccc(-c2cc(-c3ccc(Cl)cc3)c3c(=O)n(C)c(=O)n(C)c3n2)cc1 | MTT |  | 48 h | pIC50 | 4.76
C/C(=N\N=C1/NC(=O)/C(=C\c2ccc(F)cc2)S1)c1ccccn1 | SRB | 100 µg/mL | 48 h | inhibition | 57.6%
CC(=NNC(=O)COc1ccc2c(C)c(Cc3ccccc3)c(=O)oc2c1C)c1ccc(Br)cc1 | MTT | 6.3 µg/mL |  | viability | 50.6%
COc1ccc(-c2cc(-c3ccc(C)cc3)nc3[nH]c(=O)[nH]c(=O)c23)cc1OC | MTT |  | 48 h | pIC50 | 4.46
CC(=O)c1nn(-c2ccc(C)cc2)/c(=N/N=C(\C)c2ccc(NC(=O)c3ccccc3)cc2)s1 | MTT | 5 µM |  | viability | 6.81%
CC(=NNC(N)=S)c1ccc(Nc2nnc(-c3ccc(Cl)cc3)c3ccccc23)cc1 | MTT | 1.25 µM |  | cell death | 92.3%
Cc1nc2ccc(CN(C)c3ccc(C(=O)N[C@@H](CCC(=O)O)C(=O)O)s3)cc2c(=O)[nH]1 | MTT |  | 48 h | pIC50 | 5.87
COc1cccc2c1C(=O)c1c(O)c3c(c(O)c1C2=O)C[C@@](O)(C(=O)CO)C[C@@H]3O[C@H]1C[C@H](N)[C@H](O)[C@H](C)O1 | MTT |  | 72 h | pIC50 | 6.27
CC(=NNC(=O)c1ccccc1O)c1ccc(Nc2nnc(-c3ccc(Cl)cc3)c3ccccc23)cc1 | MTT | 1.25 µM | 24 h | viability | 87.2%
CCOC(=O)c1nn(-c2cccc(Cl)c2)/c(=N/N=C(\C)c2ccc(NC(=O)c3ccccc3)cc2)s1 | MTT | 5 µM |  | viability | 3%
CC(=NNC(=S)Nc1ccccc1)c1ccc(Nc2nnc(-c3ccc(Cl)cc3)c3ccccc23)cc1 | MTT | 0.625 µM | 24 h | viability | 79.5%
COc1ccc(-c2cc(-c3cccc(Br)c3)c3c(=O)[nH]c(=O)[nH]c3n2)cc1 | MTT |  | 48 h | pIC50 | 4.79
CC(=NNC(=O)c1ccncc1)c1ccc(Nc2nnc(-c3ccc(Cl)cc3)c3ccccc23)cc1 | MTT | 78 nM |  | cell death | 3.16%
CCOC(=O)c1nn(-c2cccc(Cl)c2)/c(=N/N=C(\C)c2ccc(NC(=O)c3ccc(Cl)cc3)cc2)s1 | MTT | 78 nM |  | viability | 73.1%
